Measurements: ChEMBL document CHEMBL1151736, “Design, synthesis, and biological evaluation of a series of 2-hydroxyisoquinoline-1,3(2H,4H)-diones as dual inhibitors of human immunodeficiency virus type 1 integrase and the reverse transcriptase RNase H domain” (J Med Chem, 2008)

Experiments:
[1] = Inhibition of HIV1 RNase H; design: species or system Human immunodeficiency virus 1
[2] = target: Human immunodeficiency virus type 1 reverse transcriptase (Human immunodeficiency virus 1) (UniProt Q72547); assay: Inhibition of HIV1 reverse transcriptase at 50 uM
Outline: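 RNA-dependent DNA polymerase activity: recombinant RT preincubated 10 min at 37 °C with compound (1.0, 10.0, 50.0 µM), then 10 min at 37 °C with poly(A)-oligo(dT) 20 µg/mL, 20 µM dTTP plus [3H]dTTP, 5 mM MgCl2, 100 mM KCl, 10 mM DTT, 50 mM Tris-HCl pH 8.0; TCA-precipitated radioactivity on nitrocellulose; percent inhibition.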

[3] = target: T1, Human immunodeficiency virus type 1 integrase (Human immunodeficiency virus 1, UniProt Q7ZJM1)
[4] = Cytotoxicity against human MT4 cells by MTT assay; format: cell-based
[5] = system: Human immunodeficiency virus 1; assay: Antiviral activity against HIV1 3B infected in human MT4 cells assessed as inhibition virus-induced cytopathic effect by MTT assay; format: functional, organism-based; conditions: Human immunodeficiency virus 1, 3B
[6] = system: Human immunodeficiency virus 1; assay: Selectivity ratio of IC50 for HIV1 RNase H to IC50 for HIV1 integrase
Outline: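 Ratio of the RNase H IC50 to the overall-integrase IC50. For RNase H, recombinant HIV-1 RT (4.5 pmol) was preincubated with compound for 10 min at 37 °C. It then ran 10 min at 37 °C on a 3H-RNA/DNA duplex with 6 mM MgCl2 and 80 mM KCl at pH 8.0, read by TCA-precipitated radioactivity. For integrase, ELISA used 1.6 µM integrase and 7 nM biotin/digoxigenin oligos with 10 mM MgCl2, 1 h at 37 °C.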

[7] = target: T1, Human immunodeficiency virus type 1 integrase; remark: listed apart in the source
[8] = target: T1, Human immunodeficiency virus type 1 integrase; remark: listed apart in the source

T1 sequence (Q7ZJM1 whole entry): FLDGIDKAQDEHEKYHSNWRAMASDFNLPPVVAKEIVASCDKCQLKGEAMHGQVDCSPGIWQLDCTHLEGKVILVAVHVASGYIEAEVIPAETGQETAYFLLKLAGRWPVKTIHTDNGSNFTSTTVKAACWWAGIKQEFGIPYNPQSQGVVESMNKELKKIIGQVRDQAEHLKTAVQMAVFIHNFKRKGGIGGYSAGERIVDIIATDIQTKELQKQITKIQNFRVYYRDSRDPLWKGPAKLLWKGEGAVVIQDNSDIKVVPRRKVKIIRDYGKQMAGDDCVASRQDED

SMILES	IC50 [1] [µM]	inhibition [2] [%]	IC50 [3] [µM]	CC50 [4] [µM]	EC50 [5] [µM]	Ratio IC50 [6]	IC50 [7] [µM]	IC50 [8] [µM]
O=C1Cc2ccccc2C(=O)N1O	5.9	40	6.32					
O=C(Nc1ccc2c(c1)C(=O)N(O)C(=O)C2)c1ccc(F)cc1	7.1	40	0.41	> 120	> 120	17.3		
O=C1Cc2ccc(Cl)cc2C(=O)N1O	28.9	40	0.8	> 48	> 48	36.1		
O=C1Cc2ccc(-c3ccccc3)cc2C(=O)N1O	> 80	40	1.73	> 66	> 66	> 47		
O=C(Cc1ccc(F)cc1)Nc1ccc2c(c1)C(=O)N(O)C(=O)C2	35.3	40	0.13	> 116	> 116	272	0.02	0.75
O=C(Cc1ccccc1)Nc1ccc2c(c1)C(=O)N(O)C(=O)C2	> 80	40	0.09	> 121	> 121	> 889	0.1	7.79
CC(=O)Nc1ccc2c(c1)C(=O)N(O)C(=O)C2	40.7	40	0.59	> 250	148	69		
O=C(Nc1ccc2c(c1)C(=O)N(O)C(=O)C2)c1ccccc1	5.7	40	1.24	84	22	4.7		
CCCCC(=O)Nc1ccc2c(c1)C(=O)N(O)C(=O)C2	> 80	40	18.8	> 250	> 250	> 4.2		
O=C1Cc2ccc(I)cc2C(=O)N1O	58	40	1.22	> 70	> 70	48.3		
O=C1Cc2ccc(Br)cc2C(=O)N1O	> 96	40	0.58	> 64	> 64	> 166	0.9	1.4
O=C1Cc2ccc([N+](=O)[O-])cc2C(=O)N1O	48	40	8.5	> 205	> 205	5.6		
O=C1Cc2ccc(-c3ccc(O)c(O)c3)cc2C(=O)N1O	6.6	70	0.56	> 89	> 89	11.8		
O=C1Cc2ccc(-c3ccc(C(F)(F)F)cc3)cc2C(=O)N1O	10.7	40	1.8	> 47	> 47	5.9		
O=C1Cc2ccc(-c3ccc(F)cc3)cc2C(=O)N1O	22.2	60	1.47	> 46	> 46	15.8		
O=C1Cc2ccc(-c3ccc(O)cc3)cc2C(=O)N1O	7.2	50	5.42	> 186	> 186	1.3		
O=C(Nc1ccc2c(c1)C(=O)N(O)C(=O)C2)c1cccc([N+](=O)[O-])c1	10.8	40	8.9			1.2		
O=C1Cc2ccc(O)cc2C(=O)N1O	37.4	40	2.22	> 48	> 48	17		
